Reference: ChEMBL document CHEMBL3813637, “Synthesis and Antiproliferative and Metabolic Evaluations of Novel Securinine Derivatives” (ACS Med Chem Lett, 2016)

Columns and labels:
[1] = Antiproliferative activity against human HCT116 cells assessed as reduction in cell viability at 10 uM after 72 hrs by ATPlite assay; format: functional; conditions: HCT-116, 72 h, read-out: GI
In short: (§1)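 HCT-116 human colon cancer cells exposed to compound for 72 h at 20, 10 or 1 μM. Growth inhibition is expressed as percentage relative to nontreated cells.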

[2] = Antiproliferative activity against human HCT116 cells assessed as reduction in cell viability at 20 uM after 72 hrs by ATPlite assay; format: functional; conditions: HCT-116, 72 h, read-out: GI; in short: as §1
[3] = Antiproliferative activity against human HCT116 cells assessed as reduction in cell viability at 1 uM after 72 hrs by ATPlite assay; format: functional; conditions: HCT-116, 72 h, read-out: GI; in short: as §1
[4] = Antiproliferative activity against human HL60 cells assessed as reduction in cell viability after 72 hrs by ATPlite assay; format: functional, cell-based; conditions: HL-60, 72 h
In short: (§2)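 IC50 determined in human cancer cell lines (HCT-116, A-375 melanoma, HL-60, A-549). Camptothecin and etoposide served as reference compounds.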

[5] = Antiproliferative activity against human HCT116 cells assessed as reduction in cell viability after 72 hrs by ATPlite assay; format: functional, cell-based; conditions: HCT-116, 72 h; in short: as §2
A549 = assay: Antiproliferative activity against human A549 cells assessed as reduction in cell viability after 72 hrs by ATPlite assay; format: functional, cell-based; conditions: A549, 72 h
In short: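 IC50 values were determined on a panel of four human cancer lines (HCT-116, A-549, HL-60, A-375), with camptothecin and etoposide as reference compounds.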

A-375 = assay: Antiproliferative activity against human A375 cells assessed as reduction in cell viability after 72 hrs by ATPlite assay; format: functional, cell-based; conditions: A-375, 72 h; in short: as §2

| IC50 (A549) [µM] | IC50 (A-375) [µM] | Structure (SMILES) | inhibition of growth at 10 µM [1] [%] | inhibition of growth at 20 µM [2] [%] | inhibition of growth at 1 µM [3] [%] | IC50 [4] [µM] | IC50 [5] [µM] |
| --- | --- | --- | --- | --- | --- | --- | --- |
| – | – | O=C1C=C2C(C#CCO)=C[C@@H]3C[C@@]2(O1)[C@H]1CCCCN31 | 94.9 | 98.9 | 5 | – | – |
| – | – | COC(=O)c1ccc(C2=C[C@@H]3C[C@@]4(OC(=O)C=C24)[C@H]2CCCCN32)cc1 | 10.5 | 23.9 | -3.6 | – | – |
| – | – | Cc1ccc(C2=C[C@@H]3C[C@@]4(OC(=O)C=C24)[C@H]2CCCCN32)cc1 | 11.7 | 30 | 0.3 | – | – |
| – | – | O=C1C=C2C(c3ccc(F)cc3)=C[C@@H]3C[C@@]2(O1)[C@H]1CCCCN31 | 9.9 | 24 | 2.1 | – | – |
| – | – | COc1cc([C@@H]2c3cc4c(cc3[C@@H](O[C@@H]3O[C@@H]5CO[C@@H](C)O[C@H]5[C@H](O)[C@H]3O)[C@H]3COC(=O)[C@H]23)OCO4)cc(OC)c1O [ETOPOSIDE] | – | – | – | 0.86 | > 10 |
| – | – | O=C1C=C2C(c3ccc(-c4ccccc4)cc3)=C[C@@H]3C[C@@]2(O1)[C@H]1CCCCN31 | 52.6 | 82.8 | 5.4 | – | – |
| – | – | O=C1C=C2C(I)=C[C@@H]3C[C@@]2(O1)[C@H]1CCCCN31 | 100 | 100 | 80.9 | – | – |
| – | – | O=C1C=C2C(c3ccc(C(F)(F)F)cc3)=C[C@@H]3C[C@@]2(O1)[C@H]1CCCCN31 | 47.9 | 80.4 | -1.5 | – | – |
| – | – | O=C1C=C2C(C#CC3C=CCCC3)=C[C@@H]3C[C@@]2(O1)[C@H]1CCCCN31 (stereo partly specified) | 98.1 | 97.3 | 3.3 | – | – |
| > 10 | 1.75 | Cc1ccc(C#CC2=C[C@@H]3C[C@@]4(OC(=O)C=C24)[C@H]2CCCCN32)cc1 | 100 | 100 | 64 | > 10 | – |
| – | – | CC(C)(C)c1ccc(C2=C[C@@H]3C[C@@]4(OC(=O)C=C24)[C@H]2CCCCN32)cc1 | 9.7 | 30.6 | 0.9 | – | – |
| 2.64 | 0.36 | CC(C)(C)OC(=O)NCC#CC1=C[C@@H]2C[C@@]3(OC(=O)C=C13)[C@H]1CCCCN21 | 100 | 100 | 79.3 | 5 | 1.66 |
| – | – | O=Cc1ccc(C2=C[C@@H]3C[C@@]4(OC(=O)C=C24)[C@H]2CCCCN32)cc1 | 9.5 | 34.6 | -0.7 | – | – |
| – | – | O=C1C=C2C(C#Cc3ccc(N4CCCCC4)cc3)=C[C@@H]3C[C@@]2(O1)[C@H]1CCCCN31 | 100 | 100 | 98 | – | – |
| – | – | CC(C)(C)C#CC1=C[C@@H]2C[C@@]3(OC(=O)C=C13)[C@H]1CCCCN21 | 98.8 | 100 | 25.2 | – | – |
| – | – | COc1cccc2c1C(=O)c1c(O)c3c(c(O)c1C2=O)C[C@@](O)(C(=O)CO)C[C@@H]3O[C@H]1C[C@H](N)[C@H](O)[C@H](C)O1 [DOXORUBICIN] | 94.3 | 95.6 | 99.6 | – | – |

| IC50 (A549) [µM] | IC50 (A-375) [µM] | Structure (SMILES) | inhibition of growth at 10 µM [1] [%] | inhibition of growth at 20 µM [2] [%] | inhibition of growth at 1 µM [3] [%] | IC50 [4] [µM] | IC50 [5] [µM] |
| --- | --- | --- | --- | --- | --- | --- | --- |
| – | – | O=C1C=C2C(C#CC3CC3)=C[C@@H]3C[C@@]2(O1)[C@H]1CCCCN31 | 94.8 | 93.9 | 5.9 | – | – |
| – | – | O=C1C=C2C(c3ccccc3)=C[C@@H]3C[C@@]2(O1)[C@H]1CCCCN31 | 9.2 | 24.1 | -3.8 | – | – |
| – | – | CCCCC#CC1=C[C@@H]2C[C@@]3(OC(=O)C=C13)[C@H]1CCCCN21 | 98.1 | 99.5 | 7.6 | – | – |
| – | – | CCCCCC#CC1=C[C@@H]2C[C@@]3(OC(=O)C=C13)[C@H]1CCCCN21 | 96.6 | 97.5 | 10.2 | – | – |
| – | – | O=C1C=C2C(c3ccco3)=C[C@@H]3C[C@@]2(O1)[C@H]1CCCCN31 | 23.8 | 45.5 | 6 | – | – |
| – | – | CC(C)(C)OC(=O)NCCCC#CC1=C[C@@H]2C[C@@]3(OC(=O)C=C13)[C@H]1CCCCN21 | 98.8 | 99.9 | 60.1 | – | – |
| – | – | Cc1cccc(C2=C[C@@H]3C[C@@]4(OC(=O)C=C24)[C@H]2CCCCN32)c1 | 15.6 | 33.8 | 5.7 | – | – |
| 3.99 | 2.82 | O=C1C=C2C(C#Cc3ccc(F)cc3)=C[C@@H]3C[C@@]2(O1)[C@H]1CCCCN31 | 99.9 | 100 | 87.3 | > 10 | 2.47 |
| – | – | CC(C)(O)C#CC1=C[C@@H]2C[C@@]3(OC(=O)C=C13)[C@H]1CCCCN21 | 91.6 | 97.7 | 10.3 | – | – |
| – | – | CCN(CC)c1ccc(C#CC2=C[C@@H]3C[C@@]4(OC(=O)C=C24)[C@H]2CCCCN32)cc1 | 100 | 100 | 98.2 | – | – |
| – | – | O=C1C=C2C(c3ccc(Br)cc3)=C[C@@H]3C[C@@]2(O1)[C@H]1CCCCN31 | 23 | 60.1 | -5.2 | – | – |
| – | – | O=C1C=C2C(C#CCCCO)=C[C@@H]3C[C@@]2(O1)[C@H]1CCCCN31 | 64.3 | 96.9 | 5.9 | – | – |
| – | – | CC(C)(C)OC(=O)NC1CCC(C#CC2=C[C@@H]3C[C@@]4(OC(=O)C=C24)[C@H]2CCCCN32)CC1 (stereo partly specified) | 100 | 100 | 93.4 | – | – |
| – | – | O=C1C=C2C(C#CC3CCCCC3)=C[C@@H]3C[C@@]2(O1)[C@H]1CCCCN31 | 99.8 | 100 | 49.3 | – | – |
| – | – | C[Si](C)(C)C#CC1=C[C@@H]2C[C@@]3(OC(=O)C=C13)[C@H]1CCCCN21 | 99 | 99.3 | 10.1 | – | – |
| – | – | O=C1C=C2C(C#Cc3ccccc3C(F)(F)F)=C[C@@H]3C[C@@]2(O1)[C@H]1CCCCN31 | 99.9 | 100 | 55.8 | – | – |

| Structure (SMILES) | IC50 (A549) [µM] | IC50 (A-375) [µM] | inhibition of growth at 10 µM [1] [%] | inhibition of growth at 20 µM [2] [%] | inhibition of growth at 1 µM [3] [%] | IC50 [4] [µM] | IC50 [5] [µM] |
| --- | --- | --- | --- | --- | --- | --- | --- |
| CC[C@@]1(O)C(=O)OCc2c1cc1n(c2=O)Cc2cc3ccccc3nc2-1 [CAMPTOTHECIN] | 0.009 | 0.013 | – | – | – | 0.035 | 0.003 |
| O=C1C=C2C(C#Cc3cccnc3)=C[C@@H]3C[C@@]2(O1)[C@H]1CCCCN31 | 4.4 | 0.95 | 100 | 100 | 96.4 | > 10 | – |
